Values after ≈ are worked out from the molar mass of the structure shown. Active and inactive are the calls of the source. The rule behind the calls is not given here.
What was measured:
[1] = Potentiation of gentamicin-induced antibacterial activity against Francisella philomiragia ATCC 25015 assessed as MIC of gentamicin at 50 uM after 48 hrs (reference value: 0.5 ug/ml); type: functional; details: ATCC 25015, 48 h
In short: (§1)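 Inocula were 5 × 10^5 CFU/mL in CAMHB with 2% IsoVitaleX (F. philomiragia) or TSB-C (F. novicida). Adjuvant from a 100 mM DMSO stock was held at one fixed concentration; the control had no adjuvant. Antibiotic started at 2–2,048 µg/mL in twofold serial dilutions. Incubation was stationary at 37°C for 48 h. Antibiotic MIC was the lowest concentration with no growth, compared with and without adjuvant.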

[2] = Effect on growth of Francisella philomiragia ATCC 25015 after 48 hrs
In short: (§2)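 Cultures grown 24 h were diluted to 5 × 10^5 CFU/mL in CAMHB with 2% IsoVitaleX (F. philomiragia) or TSB-C (F. novicida). Compound came from a 100 mM DMSO stock, starting at 200 µM, in twofold serial dilutions over 12 wells. Plates were incubated stationary at 37°C for 48 h. MIC was the lowest concentration with no bacterial growth.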

[3] = Potentiation of streptomycin-induced antibacterial activity against Francisella philomiragia ATCC 25015 assessed as MIC of streptomycin at 50 uM after 48 hrs (reference value: 4 ug/ml); type: functional; details: ATCC 25015, 48 h; in short: as §1
[4] = Potentiation of colistin-induced antibacterial activity against Francisella philomiragia ATCC 25015 assessed as reduction of colistin MIC at 50 uM after 48 hrs relative to control; type: functional; in short: as §1
[5] = Potentiation of azithromycin-induced antibacterial activity against Francisella philomiragia ATCC 25015 assessed as MIC of azithromycin at 50 uM after 48 hrs (reference value: 4 ug/ml); type: functional; details: ATCC 25015, 48 h; in short: as §1
[6] = Potentiation of colistin-induced antibacterial activity against Francisella philomiragia ATCC 25015 assessed as MIC of colistin at 50 uM after 48 hrs (reference value: 256 ug/ml); type: functional; details: ATCC 25015, 48 h; in short: as §1
[7] = Effect on growth of Francisella novicida U112 after 48 hrs; details: francisella tularensis subsp. novicida u112, 48 h; in short: as §2
[8] = microbe, parasite or virus in culture; type: functional; details: Francisella philomiragia, ATCC 25015, 48 h
[9] = microbe, parasite or virus in culture; type: functional, Francisella tularensis subsp. novicida U112; details: Francisella tularensis, 48 h
[10] = Effect on growth of Francisella philomiragia ATCC 25015 at 50 uM after 16 hrs by time kill assay
In short: (§3)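 F. philomiragia from 24 h CAMHB/2% IsoVitaleX cultures was inoculated to 5 × 10^5 CFU/mL, with compound or as an untreated control. Tubes were shaken at 37°C. Samples taken at 8, 12, 16, 20 and 24 h were serially diluted and plated on cysteine heart agar with 5% rabbit blood. Plates were incubated at 37°C for 24–36 h, and CFU were counted.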

[11] = Potentiation of colistin-induced antibacterial activity against Francisella novicida U112 assessed as reduction of colistin MIC at 50 uM after 48 hrs relative to control; type: functional, Francisella tularensis subsp. novicida U112; in short: as §1
[12] = Potentiation of gentamicin-induced antibacterial activity against Francisella novicida U112 assessed as MIC of gentamicin at 50 uM after 48 hrs (reference value: 1 ug/ml); type: functional, Francisella tularensis subsp. novicida U112; details: Francisella tularensis; in short: as §1
[13] = Effect on growth of Francisella philomiragia ATCC 25015 assessed as growth delay at 50 uM after 8 to 12 hrs by time kill assay; in short: as §3
[14] = Potentiation of colistin-induced antibacterial activity against Francisella novicida U112 assessed as reduction of colistin MIC at 100 uM after 48 hrs; type: functional, Francisella tularensis subsp. novicida U112; in short: as §1
[15] = Potentiation of azithromycin-induced antibacterial activity against Francisella novicida U112 assessed as MIC of azithromycin at 50 uM after 48 hrs (reference value: 2 ug/ml); type: functional, Francisella tularensis subsp. novicida U112; details: Francisella tularensis; in short: as §1
[16] = tested on: Francisella tularensis subsp. novicida U112; assay: Potentiation of azithromycin-induced antibacterial activity against Francisella novicida U112 assessed as reduction of azithromycin MIC at 50 uM after 48 hrs relative to control; type: functional; in short: as §1
[17] = Potentiation of azithromycin-induced antibacterial activity against Francisella philomiragia ATCC 25015 assessed as reduction of azithromycin MIC at 50 uM after 48 hrs relative to control; type: functional; in short: as §1
[18] = Potentiation of FR900098-induced antibacterial activity against Francisella philomiragia ATCC 25015 assessed as reduction of FR900098 MIC at 50 uM after 48 hrs relative to control; type: functional; in short: as §1
[19] = Potentiation of streptomycin-induced antibacterial activity against Francisella philomiragia ATCC 25015 assessed as reduction of streptomycin MIC at 50 uM after 48 hrs relative to control; type: functional; in short: as §1
[20] = Potentiation of gentamicin-induced antibacterial activity against Francisella philomiragia ATCC 25015 assessed as reduction of gentamicin MIC at 50 uM after 48 hrs relative to control; type: functional; in short: as §1

Row | Compound | MIC [1] [µg/mL] | MIC [2] [µM] | MIC [3] [µg/mL] | fold change (FC) [4] | MIC [5] [µg/mL] | MIC [6] [µg/mL] | MIC [7] [µg/mL] | MIC [8] [µg/mL] | MIC [9] [µg/mL] | Activity [10] | fold change (FC) [11] | MIC [12] [µg/mL] | Activity [13] | fold change (FC) [14] | MIC [15] [µg/mL] | Activity [16] | fold change (FC) [17] | fold change (FC) [18] | fold change (FC) [19] | fold change (FC) [20]
1 | CCCCc1ccc(C(=O)NCCCc2c[nH]c3ccccc23)cc1 | 0.25 | > 200 | 4 | 4 | 2 | 64 | – | – | – | – | – | – | – | – | – | – | – | – | – | –
2 | CCCCc1ccc(C(=O)NCCc2c[nH]c3ccccc23)cc1 | 0.25 | > 200 | 4 | – | 0.5 | 8 | > 200 | 1020 (≈ 3.2 mM) | 512 (≈ 1.6 mM) | Non-toxic | 2 | 4 | Toxic | 16 | 1 | – | – | – | – | –
3 | CCSC(=O)N1CCc2ccccc21 | 0.5 | > 200 | 4 | – | 0.5 | 256 | > 200 | 1020 (≈ 4.94 mM) | 1020 (≈ 4.94 mM) | – | – | 4 | – | – | 0.125 | Active | 8 | – | – | –
4 | CCCCCc1ccc(C2=NCCO2)cc1 | 1 | 200 (≈ 43.5 µg/mL) | 8 | – | 2 | 512 | – | < 64 | – | – | – | – | – | – | – | – | – | 16 | – | –
5 | Cc1cc2nc(N)[nH]c2cc1C | 0.125 | > 200 | 1 | – | 4 | 32 | > 200 | 1020 (≈ 6.35 mM) | 1020 (≈ 6.35 mM) | – | – | 1 | – | – | 2 | – | – | – | 4 | 4

Reference: ChEMBL document CHEMBL3792321, “Potentiation of Francisella Resistance to Conventional Antibiotics through Small Molecule Adjuvants” (Medchemcomm, 2016)
